≈ marks a conversion by molar mass, not a printed value.
Tests used:
[1] = test system: Enterococcus faecalis; test: Antibacterial activity against vancomycin-resistant Enterococcus faecalis NCTC 12201 after 20 hrs by broth microdilution method; assay type: functional; details: NCTC 12201, 20 h
Method in brief: (§1)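 Broth microdilution in Tryptic Soy Broth; growth read as OD600 after 20 h. MIC taken as the lowest drug concentration giving OD600 below 0.1. Run in triplicate.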

[2] = test system: Staphylococcus aureus; test: Antibacterial activity against methicillin-resistant Staphylococcus aureus EMRSA-15 after 20 hrs by broth microdilution method; assay type: functional; details: EMRSA-15, 20 h; method in brief: as §1
[3] = Stabilization of FAM/TAMRA-labeled AT-rich DNA duplex (unknown origin) assessed as change in melting temperature at 1 uM by FRET-based assay
Method in brief: (§2)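 FRET melting of a FAM/TAMRA-labelled AT-rich oligonucleotide, 400 nM working solution in 50 mM potassium, 50 mM cacodylate, pH 7.4. DNA was annealed at 85 °C for 6 min, then held at 25 °C for 5 h, and mixed 1:1 with sample. Fluorescence was read every 0.5 °C from 30 to 100 °C, with a 30 s hold per step. ΔTm is measured against the blank, in triplicate.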

[4] = Stabilization of FAM/TAMRA-labeled AT-rich DNA duplex (unknown origin) assessed as change in melting temperature at 5 uM by FRET-based assay; method in brief: as §2
[5] = test system: Enterococcus faecalis; test: Antibacterial activity against vancomycin-sensitive Enterococcus faecalis NCTC 775 after 20 hrs by broth microdilution method; assay type: functional; details: NCTC 775, 20 h
Method in brief: (§3)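 Broth microdilution in Tryptic Soy Broth, done in triplicate. Growth was read as OD600 after 20 h. MIC is the lowest drug concentration giving OD600 below 0.1.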

[6] = test system: Enterococcus faecium; test: Antibacterial activity against vancomycin-resistant Enterococcus faecium NCTC 12204 after 20 hrs by broth microdilution method; assay type: functional; details: NCTC 12204, 20 h; method in brief: as §1
[7] = test system: Staphylococcus aureus; test: Antibacterial activity against methicillin-sensitive Staphylococcus aureus ATCC 9144 after 20 hrs by broth microdilution method; assay type: functional; details: ATCC 9144, 20 h; method in brief: as §3
[8] = test system: Staphylococcus aureus; test: Antibacterial activity against methicillin-resistant Staphylococcus aureus MRSA252 after 20 hrs by broth microdilution method; assay type: functional; details: MRSA252, 20 h; method in brief: as §1
[9] = Cytotoxicity against human HeLa cells assessed as cell viability at 25 uM after 24 hrs by MTT assay; assay type: cell-based; details: read-out: Activity
Method in brief: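 HeLa cells, 10000 per well, were grown at 37 °C in 5% CO2 and allowed to settle for 24 h. Compound was then added in triplicate for 24 h of continuous exposure. Viability was read by MTT colorimetry, with absorbance at 570 nm.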

[10] = test system: Klebsiella pneumoniae; test: Antibacterial activity against Klebsiella pneumoniae M6 after 20 hrs by broth microdilution method; assay type: functional; details: M6, 20 h; method in brief: as §3
[11] = test system: Acinetobacter baumannii; test: Antibacterial activity against Acinetobacter baumannii AYE after 20 hrs by broth microdilution method; assay type: functional; method in brief: as §3
[12] = test system: Pseudomonas aeruginosa; test: Antibacterial activity against Pseudomonas aeruginosa NCTC 13437 after 20 hrs by broth microdilution method; assay type: functional; details: NCTC 13437, 20 h; method in brief: as §3
[13] = test system: Acinetobacter baumannii; test: Antibacterial activity against Acinetobacter baumannii ATCC 17978 after 20 hrs by broth microdilution method; assay type: functional; details: ATCC 17978, 20 h; method in brief: as §3
[14] = test system: Pseudomonas aeruginosa; test: Antibacterial activity against Pseudomonas aeruginosa NCTC 13437 after 20 hrs in the presence of Pa-beta-N and magnesium ions by broth microdilution method; assay type: functional; details: NCTC 13437, 20 h; method in brief: as §3
[15] = test system: Pseudomonas aeruginosa; test: Antibacterial activity against Pseudomonas aeruginosa PAO1 after 20 hrs in the presence of PMBN by broth microdilution method; assay type: functional; details: PAO1, 20 h; method in brief: as §3
[16] = test system: Klebsiella pneumoniae; test: Antibacterial activity against Klebsiella pneumoniae NCTC 13368 after 20 hrs in the presence of PMBN by broth microdilution method; assay type: functional; details: NCTC 13368, 20 h; method in brief: as §3
[17] = test system: Acinetobacter baumannii; test: Antibacterial activity against Acinetobacter baumannii ATCC 17978 after 20 hrs in the presence of PMBN by broth microdilution method; assay type: functional; details: ATCC 17978, 20 h; method in brief: as §3
[18] = test system: Pseudomonas aeruginosa; test: Antibacterial activity against Pseudomonas aeruginosa PAO1 after 20 hrs by broth microdilution method; assay type: functional; details: PAO1, 20 h; method in brief: as §3
[19] = test system: Pseudomonas aeruginosa; test: Antibacterial activity against Pseudomonas aeruginosa PAO1 after 20 hrs in the presence of Pa-beta-N and magnesium ions by broth microdilution method; assay type: functional; details: PAO1, 20 h; method in brief: as §3
[20] = test system: Acinetobacter baumannii; test: Antibacterial activity against Acinetobacter baumannii ATCC 17978 after 20 hrs in the presence of Pa-beta-N and magnesium ions by broth microdilution method; assay type: functional; details: ATCC 17978, 20 h; method in brief: as §3
[21] = test system: Klebsiella pneumoniae; test: Antibacterial activity against Klebsiella pneumoniae NCTC 13368 after 20 hrs in the presence of Pa-beta-N and magnesium ions by broth microdilution method; assay type: functional; details: NCTC 13368, 20 h; method in brief: as §3
[22] = test system: Pseudomonas aeruginosa; test: Antibacterial activity against Pseudomonas aeruginosa NCTC 13437 after 20 hrs in the presence of PMBN by broth microdilution method; assay type: functional; details: NCTC 13437, 20 h; method in brief: as §3
[23] = test system: Acinetobacter baumannii; test: Antibacterial activity against Acinetobacter baumannii AYE after 20 hrs in the presence of Pa-beta-N and magnesium ions by broth microdilution method; assay type: functional; method in brief: as §3
[24] = test system: Klebsiella pneumoniae; test: Antibacterial activity against Klebsiella pneumoniae M6 after 20 hrs in the presence of PMBN by broth microdilution method; assay type: functional; details: M6, 20 h; method in brief: as §3
[25] = test system: Klebsiella pneumoniae; test: Antibacterial activity against Klebsiella pneumoniae NCTC 13368 after 20 hrs by broth microdilution method; assay type: functional; details: NCTC 13368, 20 h; method in brief: as §3
[26] = test system: Klebsiella pneumoniae; test: Antibacterial activity against Klebsiella pneumoniae M6 after 20 hrs in the presence of Pa-beta-N and magnesium ions by broth microdilution method; assay type: functional; details: M6, 20 h; method in brief: as §3
[27] = test system: Acinetobacter baumannii; test: Antibacterial activity against Acinetobacter baumannii AYE after 20 hrs in the presence of PMBN by broth microdilution method; assay type: functional; method in brief: as §3

## COC(=O)c1ccc2c(c1)nc(C)n2-c1ccc(-c2cccc(NC(=O)c3ccc4nc(C)[nH]c4c3)c2)cn1
[1]
  MIC: > 32 µg/mL
[2]
  MIC: > 32 µg/mL

## Cc1nc2ccc(C(=O)Nc3cccc(-c4ccc(-n5c(C)nc6cc(C(=O)NCCCN7CCOCC7)ccc65)nc4)c3)cc2[nH]1
[1]
  MIC: > 128 µg/mL
[2]
  MIC: > 128 µg/mL

## Cc1nc2ccc(C(=O)Nc3cccc(-c4ccc(-n5c(C)nc6cc(C(=O)NCCCN7CCCC7)ccc65)nc4)c3)cc2[nH]1
[1]
  MIC: > 128 µg/mL
[2]
  MIC: > 128 µg/mL

## Cc1nc2cc(C(=O)NCCCN(C)C)ccc2n1-c1ccc(-c2cccc(NC(=O)c3ccccc3)c2)cn1
[1]
  MIC: > 128 µg/mL
[2]
  MIC: > 128 µg/mL

## Cn1cc(NC(=O)c2cc(NC(=O)CN=C(N)N)cn2C)cc1C(=O)NCCC(=N)N [NETROPSIN]
[3]
  deltaTm: 16.5 °C
[4]
  deltaTm: 22.2 °C

## CC1(C)S[C@@H]2[C@H](NC(=O)[C@H](N)c3ccc(O)cc3)C(=O)N2[C@H]1C(=O)O [AMOXICILLIN]
[5]
  MIC: 0.5 µg/mL (≈ 1.37 µM)
[1]
  MIC: 0.5 µg/mL (≈ 1.37 µM)
[6]
  MIC: 16 µg/mL (≈ 43.8 µM)
[2]
  MIC: 128 µg/mL (≈ 350 µM)
[7]
  MIC: 1 µg/mL (≈ 2.74 µM)
[8]
  MIC: > 128 µg/mL

## Cc1nc2cc(C(=O)NCCCN(C)C)ccc2n1-c1ccc(Br)cn1
[1]
  MIC: > 128 µg/mL
[2]
  MIC: > 128 µg/mL

## CCN(CC)CCCNC(=O)c1ccc2c(c1)nc(C)n2-c1ccc(-c2cccc(NC(=O)c3ccc4nc(C)[nH]c4c3)c2)cn1
[1]
  MIC: > 128 µg/mL
[2]
  MIC: > 128 µg/mL

## Cc1nc2cc(C(=O)NCCCN(C)C)ccc2n1-c1ccc(-c2cccc(N)c2)cn1
[1]
  MIC: > 128 µg/mL
[2]
  MIC: > 128 µg/mL

## COC(=O)c1ccc2c(c1)nc(C)n2-c1ccc(-c2cccc(NC(=O)c3ccc4nc(CCCN(C)C)[nH]c4c3)c2)cn1
[1]
  MIC: > 128 µg/mL
[2]
  MIC: > 128 µg/mL

## Cc1nc2ccc(-c3cccc(-c4ccc(-n5c(C)nc6cc(C(=O)NCCCN(C)C)ccc65)nc4)c3)cc2[nH]1
[5]
  MIC: 64 µg/mL (≈ 118 µM)
[1]
  MIC: 64 µg/mL (≈ 118 µM)
[9]
  viability at 24 h, 25 µM: 62%
[6]
  MIC: 64 µg/mL (≈ 118 µM)
[2]
  MIC: > 128 µg/mL
[7]
  MIC: > 128 µg/mL
[8]
  MIC: > 128 µg/mL

## Cc1nc2cc(C(=O)NCCCN(C)C)ccc2n1-c1ccc(-c2cccc(NC(=O)c3ccc4nc(CCCN(C)C)[nH]c4c3)c2)cn1
[5]
  MIC: > 128 µg/mL
[1]
  MIC: 32 to 64 µg/mL (≈ 48.6 to 97.3 µM)
[9]
  viability at 24 h, 25 µM: 39%
[6]
  MIC: 64 µg/mL (≈ 97.3 µM)
[2]
  MIC: > 128 µg/mL
[7]
  MIC: > 128 µg/mL
[8]
  MIC: > 128 µg/mL

## Cc1nc2ccc(C(=O)Nc3cccc(-c4ccc(-n5c(C)nc6cc(C(=O)NCCCN7CCN(C)CC7)ccc65)nc4)c3)cc2[nH]1
[10]
  MIC: > 32 µg/mL
[11]
  MIC: > 32 µg/mL
[5]
  MIC: > 128 µg/mL
[12]
  MIC: > 32 µg/mL
[13]
  MIC: > 32 µg/mL
[1]
  MIC: 64 µg/mL (≈ 99.7 µM)
[14]
  MIC: > 32 µg/mL
[15]
  MIC: > 32 µg/mL
[16]
  MIC: > 32 µg/mL
[9]
  viability at 24 h, 25 µM: > 98%
[17]
  MIC: > 32 µg/mL
[18]
  MIC: > 32 µg/mL
[19]
  MIC: > 32 µg/mL
[20]
  MIC: > 32 µg/mL
[21]
  MIC: > 32 µg/mL
[22]
  MIC: > 32 µg/mL
[23]
  MIC: > 32 µg/mL
[24]
  MIC: > 32 µg/mL
[6]
  MIC: > 128 µg/mL
[2]
  MIC: > 128 µg/mL
[25]
  MIC: > 32 µg/mL
[26]
  MIC: > 32 µg/mL
[7]
  MIC: 16 µg/mL (≈ 24.9 µM)
[27]
  MIC: > 32 µg/mL
[8]
  MIC: > 32 µg/mL

## CN[C@H](CC(C)C)C(=O)N[C@H]1C(=O)N[C@@H](CC(N)=O)C(=O)N[C@H]2C(=O)N[C@H]3C(=O)N[C@H](C(=O)N[C@H](C(=O)O)c4cc(O)cc(O)c4-c4cc3ccc4O)[C@H](O)c3ccc(c(Cl)c3)Oc3cc2cc(c3O[C@@H]2O[C@H](CO)[C@@H](O)[C@H](O)[C@H]2O[C@H]2C[C@](C)(N)[C@H](O)[C@H](C)O2)Oc2ccc(cc2Cl)[C@H]1O [VANCOMYCIN]
[5]
  MIC: 1 µg/mL (≈ 0.69 µM)
[1]
  MIC: > 128 µg/mL
[6]
  MIC: > 128 µg/mL

— ChEMBL document CHEMBL4011643, “Triaryl Benzimidazoles as a New Class of Antibacterial Agents against Resistant Pathogenic Microorganisms” (J Med Chem, 2017)
